Results as given in ChEMBL document CHEMBL2434876, “Design, synthesis and biological evaluation of 2-substituted quinolines as potential antileishmanial agents” (Eur J Med Chem, 2013).

Key:
[1] = Cytotoxicity against African green monkey Vero cells after 72 hrs by MTT assay; assay type: cell-based; details: chlorocebus sabaeus
Outline: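 Exponentially growing Vero cells (1 x 10^5/well) exposed 72 h at 37°C, 5% CO2, to 7-point threefold dilutions from 400 µM (DMSO stocks diluted in medium), with DMSO vehicle controls. MTT added for 2 h, formazan dissolved in DMSO, absorbance read at 544 nm. CC50 is the concentration halving viability versus medium-only cells; mean of two independent experiments.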

[2] = Selectivity index, ratio of CC50 for African green monkey Vero cells to IC50 for Leishmania donovani MHOM/IN/80/Dd8 amastigotes; assay type: functional
Outline: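 Selectivity index is Vero CC50 divided by IC50 against intracellular L. donovani amastigotes in J774A.1 cells, each measured over 72 h.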

Leishmania donovani [3] = test: Antileishmanial activity against Leishmania donovani MHOM/IN/80/Dd8 amastigotes infected in mouse J774A1 cells assessed as parasite growth inhibition after 72 hrs by luciferase reporter gene assay; assay type: functional, organism-based; details: MHOM/IN/80/Dd8, J774.A1, 72 h
Outline: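 J774A.1 macrophages (4 x 10^3/well) in RPMI-1640 with 10% FCS for 24 h, then infected with stationary-phase luciferase-expressing promastigotes (4 x 10^4/well). Non-internalized parasites washed off after 24 h. Compounds given as 7-point serial dilution from 100 µM for 72 h at 37°C. Steady-Glo luminescence read; IC50 from four-parameter Hill fit, mean of two independent experiments.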

[4] = Drug metabolism in human liver microsomes at 1 uM after 30 mins by LC-MS/MS analysis; assay type: ADME, Microsome; details: read-out: Drug metabolism
Outline: (§1)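 Liver microsomes (1 mg/mL protein) in sodium phosphate buffer pH 7.4 with 5 mM NADPH, preincubated 10 min at 37°C. Test compound taken from a 200 µM acetonitrile:DMSO (96:4) stock. Samples analysed by LC/MS/MS as analyte/internal standard peak-area ratio. Percent metabolized at 30 min relative to 0 min; NADPH-free controls run in parallel.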

[5] = Drug metabolism in mouse liver microsomes at 1 uM after 30 mins by LC-MS/MS analysis; assay type: ADME, Microsome; details: read-out: Drug metabolism; outline: as §1
[6] = Drug metabolism in hamster liver microsomes at 1 uM after 30 mins by LC-MS/MS analysis; assay type: ADME, Microsome; details: cricetinae, read-out: Drug metabolism; outline: as §1
Leishmania donovani [7] = test: Antileishmanial activity against Leishmania donovani MHOM/IN/80/Dd8 amastigotes infected in golden hamster assessed as parasite growth inhibition at 50 mg/kg, po bid for 5 days measured on day 7 by Giemsa staining assay; assay type: functional; details: read-out: GI
Outline: (§2)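 Inbred golden hamsters, 40-45 g, infected intracardially with 1 x 10^7 L. donovani amastigotes. Animals with +1 spleen biopsy grade (5-15 amastigotes/100 nuclei) were randomized, 5-6 per group. Dosing in distilled water/PBS began 48 h after biopsy and ran 5 consecutive days. Post-treatment spleen biopsy on day 7, Giemsa count; percent inhibition corrected for initial count and untreated-control increase.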

[8] = Elimination half life in Swiss Albino mouse at 10 mg/kg, iv by LC-MS/MS analysis; assay type: ADME, organism-based; design: dose 10 mg/kg, route intravenous; details: in vivo, read-out: beta t1/2 (converted)
Outline: (§3)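 Male Swiss Albino mice, 8-12 weeks, 30-40 g, fasted 4 h pre-dose and fed 4 h post-dose. Parallel groups: 10 mg/kg IV tail-vein bolus or 50 mg/kg oral gavage. Sparse sampling, 3 mice per time point, from 0.083 (IV only) to 24 h. K2EDTA plasma analysed by LC-MS/MS (calibration 1–1000 ng/mL). Non-compartmental parameters; bioavailability from dose-normalized AUC ratio versus IV.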

Leishmania donovani [9] = test: Antileishmanial activity against Leishmania donovani MHOM/IN/80/Dd8 amastigotes infected in golden hamster assessed as parasite growth inhibition at 50 mg/kg, ip bid for 5 days measured on day 7 by Giemsa staining assay; assay type: functional; details: MHOM/IN/80/Dd8, ip, route intraperitoneal, read-out: GI; outline: as §2
[10] = Metabolic stability in whole blood (unknown origin); assay type: ADME, tissue-based
[11] = Metabolic stability in plasma (unknown origin); assay type: ADME, cell-free
[12] = Oral bioavailability in Swiss Albino mouse at 50 mg/kg by LC-MS/MS analysis; assay type: ADME, organism-based; details: in vivo; outline: as §3
[13] = Plasma clearance in Swiss Albino mouse at 10 mg/kg, iv by LC-MS/MS analysis; assay type: ADME, organism-based; design: dose 10 mg/kg, route intravenous; outline: as §3
[14] = Tmax in Swiss Albino mouse at 10 mg/kg, iv by LC-MS/MS analysis; assay type: ADME, organism-based; design: dose 10 mg/kg, route intravenous; details: in vivo; outline: as §3
[15] = AUClast in Swiss Albino mouse at 10 mg/kg, iv by LC-MS/MS analysis; assay type: ADME, organism-based; design: time 0 - last, dose 10 mg/kg, route intravenous; details: plasma; outline: as §3
[16] = Cmax in Swiss Albino mouse at 10 mg/kg, iv by LC-MS/MS analysis; assay type: ADME, organism-based; design: dose 10 mg/kg, route intravenous; details: in vivo; outline: as §3
Leishmania donovani [17] = test: Antileishmanial activity against Leishmania donovani MHOM/IN/80/Dd8 amastigotes infected in golden hamster assessed as parasite growth inhibition at 50 mg/kg, ip qd for 5 days measured on day 7 by Giemsa staining assay; assay type: functional; details: MHOM/IN/80/Dd8, ip, route intraperitoneal, read-out: GI; outline: as §2
[18] = AUC (infinity) in Swiss Albino mouse at 10 mg/kg, iv by LC-MS/MS analysis; assay type: ADME, organism-based; design: time infinity, dose 10 mg/kg, route intravenous; details: plasma; outline: as §3
[19] = AUClast in Swiss Albino mouse at 50 mg/kg, po by LC-MS/MS analysis; assay type: ADME, organism-based; design: time 0 - last, dose 50 mg/kg, route oral; details: plasma; outline: as §3
[20] = Cmax in Swiss Albino mouse at 50 mg/kg, po by LC-MS/MS analysis; assay type: ADME, organism-based; design: dose 50 mg/kg, route oral; details: in vivo; outline: as §3
[21] = Tmax in Swiss Albino mouse at 50 mg/kg, po by LC-MS/MS analysis; assay type: ADME, organism-based; design: dose 50 mg/kg, route oral; details: in vivo; outline: as §3
[22] = Volume of distribution at steady state in Swiss Albino mouse at 10 mg/kg, iv by LC-MS/MS analysis; assay type: ADME, organism-based; design: dose 10 mg/kg, route intravenous; details: in vivo, read-out: Vdss; outline: as §3

SMILES	CC50 at 72 h [1]	Ratio CC50/IC50 [2]	IC50 (Leishmania donovani [3])	metabolised at 0.5 h, 1 µM [4]	metabolised at 0.5 h, 1 µM [5]	other results
O=C(O)/C=C/c1ccc2ccccc2n1	> 400 µM	>7.96	50.2 µM			
COc1ccc(-c2cc(/C=C/CO)nc3ccc(Cl)cc23)cc1	37.1 µM	168.72	0.22 µM	8%	34%	
OC/C=C/c1ccc2cc(F)ccc2n1	51.2 µM	2.86	17.9 µM	76%	100%	
N#C/C=C/c1ccc2ccccc2n1	155 µM	5.41	28.6 µM	100%	100%	
OC/C=C/c1cc(N2CCCCC2)c2cc(Cl)c(F)cc2n1	22.3 µM	7.86	2.84 µM	39%	81%	metabolised at 0.5 h, 1 µM [6]: 100%
OCC#Cc1ccc2ccccc2n1	26.2 µM	2.45	10.7 µM	22%	99%	
OC/C=C/c1cc(N2CCOCC2)c2cc(Cl)c(F)cc2n1 [listing 1 of 2 here]						inhibition in vivo at 50 mg/kg (Leishmania donovani [7]): 84.3%
COc1ccc2nc(/C=C/CO)ccc2c1	45.9 µM	1.42	32.4 µM			
OC/C=C/c1cc(-c2ccc(F)cc2)c2cc(Cl)ccc2n1	32.5 µM	20.71	1.57 µM	25%	83%	
OC/C=C/c1cc(N2CCOCC2)c2cc(Cl)c(F)cc2n1 [listing 2 of 2 here]	41.2 µM	187.5	0.22 µM	35%	45%	half-life [8]: 28.2 min; inhibition in vivo at 50 mg/kg (Leishmania donovani [9]): 77.2%; Stability [10]: Unstable; Stability [11]: Stable; bioavailability [12]: 0.7%; clearance [13]: 51.9 L/h/kg; Tmax [14]: 4.8 min; AUC(0-t) [15]: 0.193 µg·h/mL; Cmax [16]: 2.23 µg/mL; inhibition in vivo at 50 mg/kg (Leishmania donovani [17]): 25.4%; metabolised at 0.5 h, 1 µM [6]: 66%; AUC(0-inf) [18]: 0.193 µg·h/mL; AUC(0-t) [19]: 0.00688 µg·h/mL; Cmax [20]: 0.0197 µg/mL; Tmax [21]: 15 min; Vd [22]: 7.54 L/kg
CC1CN(c2cc(/C=C/CO)nc3cc(F)c(Cl)cc23)CC(C)O1 (stereo not drawn)	41.3 µM	8.97	4.75 µM	17%	50%	metabolised at 0.5 h, 1 µM [6]: 99%
OC/C=C/c1ccc2cc(Cl)c(F)cc2n1	79.6 µM	5.54	14.3 µM	50%	60%	
OC/C=C/c1ccc2c(F)c(Cl)ccc2n1	19.5 µM	4.76	4.1 µM			
